Compound activity deposited in PubChem by The Scripps Research Institute Molecular Screening Center.
Rin1-Abl PPI inh: human Rin1-Abl interaction inhibition. P00519+Q13671. TR-FRET Rin1/Abl binding, biochemical. inhibition, % at 7.35 µM. 0.4% of 360,000 active; in the data active = inhibition above about 5%, passing the limit was not always enough
ASAP1 GAP inh: blocks human ASAP1-stimulated Arf1 GTP hydrolysis; Q9ULH1; GDP FP detection; inhibition, % at 16.5 µM; 0.19% of 360,000 active; AID 624377; in the data active = inhibition above about 25%;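 also: 0% = vehicle with enzyme and substrate and 100% = no enzyme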
GalR3 antag: antagonists of human GalR3; 0.44% of 360,000 active; AID 651719; HEK293 GalR3-CNG cAMP membrane potential fluorescence; galR3 body fused to GalR1 C-terminus; inhibition, % at 3 µM; O60755;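 active = inhibition above the screen-wide average plus 3 SD, cut at about 13% in these data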;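 also: forskolin and galanin both at EC90 stimulate the cells; cAMP rise reported by CNG channel membrane potential dye signal; 0% = forskolin plus galanin with DMSO and 100% = forskolin alone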
Target sequence (O60755 1-299 limits assumed): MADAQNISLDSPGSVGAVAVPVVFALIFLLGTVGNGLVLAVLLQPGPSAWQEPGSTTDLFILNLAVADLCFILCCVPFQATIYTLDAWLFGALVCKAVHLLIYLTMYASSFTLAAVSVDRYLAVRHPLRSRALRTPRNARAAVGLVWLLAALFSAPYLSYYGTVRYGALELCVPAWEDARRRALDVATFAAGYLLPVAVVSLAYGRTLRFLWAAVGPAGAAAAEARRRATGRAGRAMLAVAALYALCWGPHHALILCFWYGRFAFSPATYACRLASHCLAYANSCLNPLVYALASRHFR
ARFGAP1 inh: rat ARFGAP1 inhibition | Q62848 | Arfgap1-stimulated ARF1 GTP hydrolysis, GDP FP detection | inhibition, % at 16.5 µM | AID 651572 | 0.26% of 360,000 active;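 active = inhibition above a per-plate limit, mean inhibition of low control wells plus 3 SD, cut at about 25% in these data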;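 also: 0% = DMSO wells with enzyme and 100% = wells lacking Arfgap1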
Target sequence (Q62848 1-136 limits assumed): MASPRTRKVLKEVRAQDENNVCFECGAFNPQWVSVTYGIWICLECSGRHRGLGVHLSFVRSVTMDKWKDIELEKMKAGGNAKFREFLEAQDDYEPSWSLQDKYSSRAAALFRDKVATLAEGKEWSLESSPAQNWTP
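Assay system: Rat Arfgap1 GAP domain (His6, aa 1-136), purified enzyme | Buffer or medium: HEPES 25 mM pH 7.5, NaCl 150 mM, MgCl2, DTT | Schedule: GTP hydrolysis reaction 2 h at 25 °C | Signal: FP of antibody-bound GDP Alexa 633 tracer, ex 620/em 688 nm | Measure: Percent inhibition of Arfgap1-stimulated GTP hydrolysis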
GalR3 antag conf: GalR3 (human) antagonism, confirmation; shares compounds with GalR3 antag; HEK293 GalR3 CNG cAMP biosensor, membrane potential fluorescence; galR3 fused to GalR1 carboxy tail; challenged with forskolin and galanin at EC90; inhibition, % at 3 µM; 59% of 1,600 active; AID 652245;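 active = inhibition above the primary screen's cutoff, the mean inhibition of all screened compounds plus 3 SD, cut at about 13% in these data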;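 also: 0% = forskolin plus galanin and 100% = forskolin alone with DMSO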
HEK-CNG parental: parental cell agonism counter-screen for GalR3 antagonists; shares compounds with GalR3 antag; HEK293-CNG parental cells, cAMP membrane potential fluorescence; normalised: DMSO wells 0%, forskolin wells 100%; activation, % at 3 µM; 10% of 1,600 active; AID 652268; in the data active = activation above about 1.3%
* marks the source's active call; other numbers are inactive results; / = no result given. A selection: hits, their analogues and other compounds. The true share with any hit is near 1.2%.

SMILES	Rin1-Abl PPI inh	ASAP1 GAP inh	GalR3 antag	ARFGAP1 inh	GalR3 antag conf	HEK-CNG parental
COc1ccc(NC(=O)c2ccccc2[N+](=O)[O-])cc1	-1	-18	-9	2	/	/
COC(=O)c1ccc(C(c2c(C)[nH][nH]c2=O)c2c(C)[nH][nH]c2=O)cc1	3	3	-4	2	/	/
O=C(O)c1ccc(O)c(O)c1	2	2	13*	-8	4	0
CC(C)(C)NCC(O)Cn1cc(C=O)c2ccccc21 (stereo not given)	-1	6	14*	3	36*	0
CC(C)CC(=O)c1c(O)cc(O)c2c1OC1=C(C(=O)C(C)(C)C(=O)C1(C)C)C2CC(C)C (stereo not given)	/	-4	-6	2	/	/
COc1ccc(NC(=O)COc2nc3ccccc3nc2N2CCOCC2)c(OC)c1	2	12	14*	-3	8	0
CN(CCC#N)C(=O)COC(=O)c1ccc2c(=O)n3c(nc2c1)CCC3	2	-4	-3	-3	/	/
C[C@@H]1C=CCCO[C@]12C(=O)N(Cc1ccc(Br)cc1)c1ccccc12	/	-9	-3	-1	/	/
COc1ccc(-c2cnc3c(NC=O)cc(-c4cc(OC)c(OC)c(OC)c4)cn23)cc1OC	2	1	4	2	/	/
COc1cccc(C(=O)Nc2cccc(-c3ccc4nncn4n3)c2)c1OC	-2	4	-5	2	/	/
COc1ccc(/C=N/NC(=O)CN(CCc2ccccc2)S(=O)(=O)c2ccc(NC(C)=O)cc2)cc1OC	3	6	17*	7	29*	0
COc1ccccc1-c1cc(NC=O)c2ncc(-c3ccc(S(C)(=O)=O)cc3)n2c1	-5	3	14*	7	30*	1
O=S(=O)(NCc1ccccc1)c1ccc(Cl)cc1	-2	-3	-1	-6	/	/
Cc1ccc(CSCC(=O)N2CCCC2)cc1	2	-1	-2	0	/	/
O=C(Nc1ccc2oc(-c3ccccc3)nc2c1)c1ccc2c(c1)OCCO2	-4	-1	-4	-3	/	/
COc1cccc(-c2cc(NC=O)c3ncc(-c4ccc(OC)c(OC)c4)n3c2)c1	-5	10	38*	10	39*	1
O=C(NCc1ccccc1)[C@@H]1CCCN1C(=O)[C@H]1CCCN1C(=O)c1ccccc1F	/	6	1	-7	/	/
CCNC(=O)OC[C@H]1O[C@H](C#Cc2ccc(C(C)(C)C)cc2)C=C[C@H]1OC(C)=O	/	-8	-5	7	/	/
CC(C)(C)c1ccc(-c2cn(-c3ccc(Br)cc3)c3[n+]2CCCS3)cc1	-1	6	25*	12	60*	1.7*
COCCN=c1scc(-c2ccccc2)n1/N=C/c1c[nH]c2ccccc12	3	15	-7	7	/	/
COc1ccc(C[C@H]2CN3C(=NC[C@@H]3C(C)C)N2C[C@H](C)NC(=O)c2ccc(C)c(Br)c2)cc1	2	13	-3	-2	/	/
CCOc1ccc(N(CC(=O)Nc2ccccc2C)S(=O)(=O)c2c(C)[nH]c(=O)[nH]c2=O)cc1	-8	7	-2	3	/	/
Cc1nnc(Sc2cc(NCCCO)c([N+](=O)[O-])c3nonc23)s1	-8	4	21*	6	5	0
COc1cccc(COc2cc3ccccc3nc2C)c1	4	2	92*	1	103*	0
CCN(CC)S(=O)(=O)c1ccc(Cl)c(NC(=O)COC(=O)c2cccn2C)c1	0	-6	65*	7	-2	0
SMILES	Rin1-Abl PPI inh	ASAP1 GAP inh	GalR3 antag	ARFGAP1 inh	GalR3 antag conf	HEK-CNG parental
COc1ccc(-c2cnc3c(NC=O)cc(-c4cccc(NS(C)(=O)=O)c4)cn23)cc1OC	-8	3	59*	7	43*	0
S=C(NCCc1ccccc1)Nc1cccc2cnccc12	4	15	33*	-5	103*	0
Cc1cc(C(=O)NC2CCCc3c2cnn3-c2ccc(C)c(C)c2)n(C)n1 (stereo not given)	1	-11	99*	-5	105*	0
Cc1ccc(NC(=O)CSc2ncnc3ccccc23)cc1S(=O)(=O)N1CCCCCC1	-3	-5	96*	-1	108*	-2
CCCN1CCCCC(NC(=O)COCc2ccccc2)C1=O (stereo not given)	/	-13	-1	-3	/	/
COc1cccc(OCCn2cc(C(C)=O)c3ccccc32)c1	0	0	27*	0	21*	0
COc1cc2c3c(c1)C(C)=CC(C)(C)N3C(=O)C2=O	0	8	14*	-12	9	1
Cc1ccc(NC(=O)[C@@H](Cc2ccccc2)NC(=O)[C@H]2O[C@@H](n3ccc(=O)[nH]c3=O)[C@H](O)[C@@H]2O)cc1C	/	10	-7	13	/	/
CCOC(=O)N1CCN(C(=O)CCl)CC1	0	1	0	-1	/	/
CC(=O)Nc1ccc(NC(=O)CSc2ccc(-c3cccnc3)nn2)cc1	-1	5	0	-3	/	/
COc1cc(C(=O)Nc2ccc(S(=O)(=O)Nc3ncccn3)cc2)c([N+](=O)[O-])cc1OC	1	5	-5	-9	/	/
COc1cc(Cn2c(-c3ccc(O)c(OC)c3)nc3ccccc32)ccc1O	-5	-1	23*	2	17*	0
Cc1csc2ncnc(NCCc3ccccn3)c12	1	-6	97*	-4	84*	0
CCc1c(C(=O)Nc2ccc(OC)c(Cl)c2)[nH]c(C)c1C(C)=O	2	20	28*	4	13*	0
CCC(=O)OCCNc1cc(Sc2nc3ccccc3s2)c2nonc2c1[N+](=O)[O-]	-2	16	-3	5	/	/
COc1ccc(Cc2nnc(SCC(=O)c3ccccc3)o2)cc1	1	-6	-4	-2	/	/
Cn1c(SCC(=O)NC2CC2)nnc1-c1cccs1	1	8	14*	-12	7	0
COc1cccc(Cn2nc(C(=O)O)c3ccccc3c2=O)c1	2	-1	19*	-2	16*	0
Cc1ccc(C2C(C(=O)c3cccs3)=C(O)C(=O)N2c2nnc(C)s2)cc1 (stereo not given)	-1	2	13*	-10	18*	0
